According to ChEMBL document CHEMBL1158372, “Design, synthesis, and biological evaluation of novel triazole derivatives as inhibitors of cytochrome P450 14alpha-demethylase” (2009):
Values after ≈ are worked out from the molar mass of the structure shown.

Legend:
Assay type in all cases: functional
Candida albicans = test: Antifungal activity against Candida albicans ATCC 76615 after 24 hrs by micro-broth dilution method; settings: ATCC 76615, 24 h
Procedure, shortened: (§1)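 NCCLS (M27-A2) broth microdilution in 96-well format. Compounds in DMSO, serially diluted in growth medium, inoculated, incubated at 35 °C, and read at 24 h (C. albicans ATCC76615) or 72 h (Cry. neoformans ATCC32609). MIC80 is the first well with about 80% less growth than the drug-free well. Three independent runs per agent; the mean of replicates is reported.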

Cryptococcus neoformans = test: Antifungal activity against Cryptococcus neoformans ATCC 32609 after 72 hrs by micro-broth dilution method; settings: ATCC 32609, 72 h; procedure, shortened: as §1
Candida parapsilosis = test: Antifungal activity against Candida parapsilosis by micro-broth dilution method; settings: Lodderomyces parapsilosis
Procedure, shortened: (§2)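 Broth microdilution in 96-well plates following the NCCLS method. DMSO solutions of test agents were serially diluted in growth medium, inoculated, and incubated at 35 °C. MIC80 is the first well showing roughly 80% growth reduction versus the drug-free control. C. albicans ATCC76615 and Cry. neoformans ATCC32609 served as quality-control strains. Each test was done three times; the mean of replicates is reported.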

Candida tropicalis = test: Antifungal activity against Candida tropicalis by micro-broth dilution method; procedure, shortened: as §2
Trichophyton rubrum = test: Antifungal activity against Trichophyton rubrum by micro-broth dilution method; procedure, shortened: as §2
Pichia kudriavzevii = test: Antifungal activity against Candida krusei by micro-broth dilution method; procedure, shortened: as §2
Nannizzia gypsea = test: Antifungal activity against Microsporum gypseum by micro-broth dilution method; procedure, shortened: as §2
Aspergillus fumigatus = test: Antifungal activity against Aspergillus fumigatus by micro-broth dilution method; procedure, shortened: as §2

MIC80 (Candida albicans) | MIC80 (Cryptococcus neoformans) | MIC80 (Candida parapsilosis) | MIC80 (Candida tropicalis) | MIC80 (Trichophyton rubrum) | MIC80 (Pichia kudriavzevii) | MIC80 (Nannizzia gypsea) | MIC80 (Aspergillus fumigatus) | Structure (SMILES)
1 µg/mL (≈ 2.06 µM) | 1 µg/mL (≈ 2.06 µM) | 0.25 µg/mL (≈ 0.516 µM) | 1 µg/mL (≈ 2.06 µM) | 0.0625 µg/mL (≈ 0.129 µM) | 1 µg/mL (≈ 2.06 µM) | 0.25 µg/mL (≈ 0.516 µM) | > 64 µg/mL | C=CCN(Cc1ccc(C(=O)OCC(C)C)cc1)CC(O)(Cn1cncn1)c1ccc(F)cc1F (stereo not drawn)
0.0039 µg/mL (≈ 0.0101 µM) | 0.0625 µg/mL (≈ 0.163 µM) | 0.0625 µg/mL (≈ 0.163 µM) | 0.0625 µg/mL (≈ 0.163 µM) | 0.25 µg/mL (≈ 0.65 µM) | 0.0625 µg/mL (≈ 0.163 µM) | 0.0039 µg/mL (≈ 0.0101 µM) | > 64 µg/mL | C=CCN(Cc1ccccc1)CC(O)(Cn1cncn1)c1ccc(F)cc1F (stereo not drawn)
0.0625 µg/mL (≈ 0.141 µM) | 0.25 µg/mL (≈ 0.565 µM) | 0.25 µg/mL (≈ 0.565 µM) | 0.0625 µg/mL (≈ 0.141 µM) | 0.25 µg/mL (≈ 0.565 µM) | 0.0625 µg/mL (≈ 0.141 µM) | 0.0156 µg/mL (≈ 0.0353 µM) | > 64 µg/mL | C=CCN(Cc1ccc(C(=O)OC)cc1)CC(O)(Cn1cncn1)c1ccc(F)cc1F (stereo not drawn)
0.0625 µg/mL (≈ 0.135 µM) | 0.25 µg/mL (≈ 0.54 µM) | 0.25 µg/mL (≈ 0.54 µM) | 0.0625 µg/mL (≈ 0.135 µM) | 0.25 µg/mL (≈ 0.54 µM) | 0.25 µg/mL (≈ 0.54 µM) | 0.0156 µg/mL (≈ 0.0337 µM) | > 64 µg/mL | C=CCN(Cc1ccccc1Br)CC(O)(Cn1cncn1)c1ccc(F)cc1F (stereo not drawn)
0.0625 µg/mL (≈ 0.135 µM) | 0.25 µg/mL (≈ 0.54 µM) | 0.25 µg/mL (≈ 0.54 µM) | 0.25 µg/mL (≈ 0.54 µM) | 0.25 µg/mL (≈ 0.54 µM) | 0.0625 µg/mL (≈ 0.135 µM) | 0.0625 µg/mL (≈ 0.135 µM) | 4 µg/mL (≈ 8.63 µM) | C=CCN(Cc1ccc(Br)cc1)CC(O)(Cn1cncn1)c1ccc(F)cc1F (stereo not drawn)
1 µg/mL (≈ 2.01 µM) | 1 µg/mL (≈ 2.01 µM) | 1 µg/mL (≈ 2.01 µM) | 1 µg/mL (≈ 2.01 µM) | 0.25 µg/mL (≈ 0.501 µM) | 1 µg/mL (≈ 2.01 µM) | 1 µg/mL (≈ 2.01 µM) | > 64 µg/mL | C=CCN(Cc1ccc(C(=O)OCCCCC)cc1)CC(O)(Cn1cncn1)c1ccc(F)cc1F (stereo not drawn)
1 µg/mL (≈ 1.69 µM) | 4 µg/mL (≈ 6.77 µM) | 0.25 µg/mL (≈ 0.423 µM) | 0.25 µg/mL (≈ 0.423 µM) | 1 µg/mL (≈ 1.69 µM) | 4 µg/mL (≈ 6.77 µM) | 1 µg/mL (≈ 1.69 µM) | > 64 µg/mL | C=CCN(Cc1ccc(C(=O)Oc2ccc(C(=O)OCCC)cc2)cc1)CC(O)(Cn1cncn1)c1ccc(F)cc1F (stereo not drawn)
0.0156 µg/mL (≈ 0.0388 µM) | 0.0625 µg/mL (≈ 0.155 µM) | 0.0625 µg/mL (≈ 0.155 µM) | 0.0625 µg/mL (≈ 0.155 µM) | 1 µg/mL (≈ 2.48 µM) | 0.0625 µg/mL (≈ 0.155 µM) | 0.0156 µg/mL (≈ 0.0388 µM) | > 64 µg/mL | C=CCN(Cc1ccc(F)cc1)CC(O)(Cn1cncn1)c1ccc(F)cc1F (stereo not drawn)
0.0156 µg/mL (≈ 0.0372 µM) | 0.25 µg/mL (≈ 0.597 µM) | 0.25 µg/mL (≈ 0.597 µM) | 0.0625 µg/mL (≈ 0.149 µM) | 1 µg/mL (≈ 2.39 µM) | 0.0625 µg/mL (≈ 0.149 µM) | 0.0625 µg/mL (≈ 0.149 µM) | > 64 µg/mL | C=CCN(Cc1cccc(Cl)c1)CC(O)(Cn1cncn1)c1ccc(F)cc1F (stereo not drawn)
0.0156 µg/mL (≈ 0.0388 µM) | 0.0625 µg/mL (≈ 0.155 µM) | 0.0625 µg/mL (≈ 0.155 µM) | 0.0625 µg/mL (≈ 0.155 µM) | 0.25 µg/mL (≈ 0.621 µM) | 0.0625 µg/mL (≈ 0.155 µM) | 0.0156 µg/mL (≈ 0.0388 µM) | > 64 µg/mL | C=CCN(Cc1cccc(F)c1)CC(O)(Cn1cncn1)c1ccc(F)cc1F (stereo not drawn)
0.25 µg/mL (≈ 0.455 µM) | 1 µg/mL (≈ 1.82 µM) | 1 µg/mL (≈ 1.82 µM) | 1 µg/mL (≈ 1.82 µM) | 4 µg/mL (≈ 7.28 µM) | 1 µg/mL (≈ 1.82 µM) | 0.25 µg/mL (≈ 0.455 µM) | > 64 µg/mL | C=CCN(Cc1ccc(C(=O)Oc2ccc([N+](=O)[O-])cc2)cc1)CC(O)(Cn1cncn1)c1ccc(F)cc1F (stereo not drawn)
1 µg/mL (≈ 1.98 µM) | 1 µg/mL (≈ 1.98 µM) | 1 µg/mL (≈ 1.98 µM) | 1 µg/mL (≈ 1.98 µM) | 16 µg/mL (≈ 31.7 µM) | 1 µg/mL (≈ 1.98 µM) | 1 µg/mL (≈ 1.98 µM) | > 64 µg/mL | C=CCN(Cc1ccc(C(=O)Oc2ccccc2)cc1)CC(O)(Cn1cncn1)c1ccc(F)cc1F (stereo not drawn)
0.0156 µg/mL (≈ 0.0392 µM) | 0.0625 µg/mL (≈ 0.157 µM) | 0.0625 µg/mL (≈ 0.157 µM) | 0.0625 µg/mL (≈ 0.157 µM) | 0.0625 µg/mL (≈ 0.157 µM) | 0.0625 µg/mL (≈ 0.157 µM) | 0.0039 µg/mL (≈ 0.00979 µM) | > 64 µg/mL | C=CCN(Cc1ccccc1C)CC(O)(Cn1cncn1)c1ccc(F)cc1F (stereo not drawn)
0.25 µg/mL (≈ 0.606 µM) | 0.25 µg/mL (≈ 0.606 µM) | 1 µg/mL (≈ 2.42 µM) | 0.0156 µg/mL (≈ 0.0378 µM) | 1 µg/mL (≈ 2.42 µM) | 0.25 µg/mL (≈ 0.606 µM) | 0.0625 µg/mL (≈ 0.152 µM) | > 64 µg/mL | C=CCN(Cc1ccc(CC)cc1)CC(O)(Cn1cncn1)c1ccc(F)cc1F (stereo not drawn)

Structure (SMILES) | MIC80 (Candida albicans) | MIC80 (Cryptococcus neoformans) | MIC80 (Candida parapsilosis) | MIC80 (Candida tropicalis) | MIC80 (Trichophyton rubrum) | MIC80 (Pichia kudriavzevii) | MIC80 (Nannizzia gypsea) | MIC80 (Aspergillus fumigatus)
C[C@@H]1[C@H](O)[C@@H](C)/C=C/C=C/C=C/C=C/C=C/C=C/C=C/[C@H](O[C@@H]2O[C@H](C)[C@@H](O)[C@H](N)[C@@H]2O)C[C@@H]2O[C@](O)(C[C@@H](O)C[C@@H](O)[C@H](O)CC[C@@H](O)C[C@@H](O)CC(=O)O[C@H]1C)C[C@H](O)[C@H]2C(=O)O [AMPHOTERICIN B] | 2 µg/mL (≈ 2.16 µM) | 2 µg/mL (≈ 2.16 µM) | 2 µg/mL (≈ 2.16 µM) | 2 µg/mL (≈ 2.16 µM) | 2 µg/mL (≈ 2.16 µM) | 2 µg/mL (≈ 2.16 µM) | 2 µg/mL (≈ 2.16 µM) | 64 µg/mL (≈ 69.3 µM)
C[C@@H](c1ncncc1F)[C@](O)(Cn1cncn1)c1ccc(F)cc1F [VORICONAZOLE] | 0.0156 µg/mL (≈ 0.0447 µM) | 0.0156 µg/mL (≈ 0.0447 µM) | 0.0039 µg/mL (≈ 0.0112 µM) | 0.0039 µg/mL (≈ 0.0112 µM) | 0.0625 µg/mL (≈ 0.179 µM) | 0.0625 µg/mL (≈ 0.179 µM) | 0.0039 µg/mL (≈ 0.0112 µM) | 0.25 µg/mL (≈ 0.716 µM)
